The subject of assay [1] is Human immunodeficiency virus 1. As to the kind of experiment: Antiviral activity against HIV1 pseudotyped virus expressed in human U87 cells co-expressing AMLV envelope after 48 hrs by cell-based luciferase reporter gene assay. Type of assay: functional, organism-based. Particulars: u-87mg atcc; call rule not given here. The method in brief: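 Single-round infection of U87-CD4/CCR5 or U87-CD4/CXCR4 cells (seeded at 1.2x10⁴/well, infected next day) with 20 ng p24 per well of luciferase-reporter pseudovirus made in 293T cells using pNL4-3-LucR⁺E⁻. Compounds were applied in six to nine serial dilutions (1:10 or 1:5) alongside DMSO, in triplicate. Luciferase was read at 48 h, and percent infection was taken relative to DMSO wells.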
For orientation: Reporter assays use an easily measured gene product as a stand-in for the process of interest.

For assay [2], the system named is Human immunodeficiency virus 1. In words: Antiviral activity against Human immunodeficiency virus type 1 (isolate YU2) pseudotyped virus expressed in human U87 cells after 48 hrs by cell-based luciferase reporter gene assay. Format: functional, U-87MG ATCC. Particulars: Human immunodeficiency virus 1, isolate YU2, U-87 MG. The method in brief: (§1)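 Envelope-pseudotyped, single-round luciferase-reporter virus was made in 293T cells co-transfected with pNL4-3-LucR+E- and the matching Env vector. U87-CD4/CCR5 or U87-CD4/CXCR4 cells were seeded at 1.2x10⁴ per well and infected next day with 20 ng p24 per well plus compound (6–9 dilutions, 1:10 or 1:5, triplicate) or DMSO. Luciferase was read at 48 h; % infection is relative to DMSO wells.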

The subject of assay [3] is Human immunodeficiency virus 1. In words: Antiviral activity against Human immunodeficiency virus type 1 (JRCSF ISOLATE) pseudotyped virus expressed in human U87 cells after 48 hrs by luciferase reporter gene assay. Type of assay: functional, cell-based, U-87MG ATCC. As to conditions: Human immunodeficiency virus 1, JRCSF ISOLATE, U-87 MG. The method in brief:
as §1

The subject of assay [4] is Human immunodeficiency virus 1. In words: Antiviral activity against HIV1 isolate Hxbc2 pseudotyped virus expressed in human U87 cells after 48 hrs by luciferase reporter gene assay. As to conditions: Human immunodeficiency virus 1, isolate Hxbc2, U-87 MG. Format: functional, organism-based, U-87MG ATCC. In short, it runs like this: as §1
Assay [5] concerns Human immunodeficiency virus 1. As to the kind of experiment: Antiviral activity against HIV1 subtype C isolate 98US_MSC5016 infected in human PBMC. Format: functional, organism-based. As to conditions: Human immunodeficiency virus 1, isolate 98US_MSC5016.
The subject of assay [6] is Human immunodeficiency virus 1. As to the kind of experiment: Antiviral activity against HIV1 subtype B isolate 94US_33931N infected in human PBMC. Type of assay: functional, organism-based. Particulars: Human immunodeficiency virus 1, isolate 94US_33931N.
For assay [7], the system named is Human immunodeficiency virus 1. As to the kind of experiment: Antiviral activity against HIV1 subtype A isolate 92UG037 infected in human PBMC. Format: functional, organism-based. As to conditions: Human immunodeficiency virus 1, isolate 92UG037.
For assay [8], the system named is Human immunodeficiency virus 1. As to the kind of experiment: Antiviral activity against HIV1 subtype B isolate 91US004 infected in human PBMC. Type of assay: functional, organism-based. Particulars: Human immunodeficiency virus 1, isolate 91US004.
The nature of assay [9]: Antiviral index, ratio of TC50 for human PBMC to IC50 for HIV1 subtype D isolate 99UG_A07412M1.
For assay [10], the system named is Human immunodeficiency virus 1. As to the kind of experiment: Antiviral activity against HIV1 subtype D isolate 99UG_A07412M1 infected in human PBMC. Format: functional, organism-based. Particulars: Human immunodeficiency virus 1, isolate 99UG_A07412M1.
Assay [11] can be described thus: Antiviral index, ratio of TC50 for human PBMC to IC50 for HIV1 subtype B isolate 94US_33931N.
The nature of assay [12]: Antiviral index, ratio of TC50 for human PBMC to IC50 for HIV1 subtype B isolate 91US004.
The nature of assay [13]: Antiviral index, ratio of TC50 for human PBMC to IC50 for HIV1 subtype A isolate 92UG037.
For assay [14], the system named is Human immunodeficiency virus 2. In words: Antiviral activity against HIV2 isolate CDC310319 infected in human PBMC. As to conditions: Human immunodeficiency virus 2, isolate CDC310319. Format: functional, organism-based.
Assay [15] is described as follows: Antiviral index, ratio of TC50 for human PBMC to IC50 for HIV1 subtype C isolate 98US_MSC5016.

What is called IC50 is the point on the concentration scale where inhibition reaches its midpoint. On to `O=C(CSc1ncnc2sccc12)N1CCN(C(=O)c2cccs2)CC1`, for which the concentration for half-maximal inhibition (IC50) entry was “Not Active” in assay [1] and 33.7 µM in assay [2].

Take `O=C(c1ccccc1)N1CCN(C(=O)c2ccc3c4c(cccc24)CC3)CC1`: the values for the half-inhibitory concentration (IC50) entry in assay [1] and in [2] were “Not Active” and 13.1 µM, respectively.

Consider `O=C(COc1cccc2ccccc12)N1CCN(C(=O)c2ccccc2)CC1`, for which the IC50 result in assay [1] was “Not Active”; in [2], 53.5 µM.

As to `O=C(Cc1cccc2ccccc12)N1CCN(C(=O)c2ccco2)CC1`, the results for the concentration for half-maximal inhibition (IC50) result in [1] and in assay [2] were “Not Active” and 79.4 µM, respectively.

Take `Cc1cc(C)nc(SCC(=O)N2CCN(C(=O)c3ccccc3)CC2)n1`: the figures for the IC50 entry in [1] and in assay [2] were “Not Active” and 153 µM, respectively.

With `O=C(c1ccccc1)N1CC2CN(C(=O)c3ccc4c5c(cccc35)CC4)CC2C1` (stereo not given), the half-maximal inhibitory concentration (IC50) in assay [3] was 100 µM; in assay [1], “Not Active”.

Turning to `COc1cnc(Cl)c2[nH]cc(C(=O)C(=O)N3CC4CN(C(=O)c5ccccc5)CC4C3)c12` (stereo not given), the results for the half-maximal inhibitory concentration (IC50) in assay [3], in [4] and in assay [1] were 0.98 µM, 16.8 µM and “Not Active”, respectively.

Take `COc1ncc(OC)c2c(C(=O)C(=O)N3CC4CN(C(=O)c5ccccc5)CC4C3)c[nH]c12` (stereo not given): the IC50 in [3] was 0.09 µM; in assay [4], 0.19 µM; in [1], “Not Active”.

For `COc1cnc(-n2cnc(C)n2)c2[nH]cc(C(=O)C(=O)N3CC4CN(C(=O)c5ccccc5)CC4C3)c12` (stereo not given), the results for the concentration for half-maximal inhibition (IC50) in assay [3], in [4] and in assay [1] were 0.0008 µM, 0.001 µM and “Not Active”, respectively.

As for `COc1cnc(-n2cnc(C)n2)c2[nH]cc(C(=O)C(=O)N3CC4CN(C(=O)C5=CCCCC5)CC4C3)c12` (stereo not given), the half-inhibitory concentration (IC50) in assay [5] came to 3.9 µM; in assay [6] it was 0.0006 µM; in [7] it was 25.2 µM; in [8], 0.195 µM; in assay [3] it was 0.002 µM; in assay [10], 0.49 µM. Moreover, the results for the IC50 in assay [4], in [1] and in assay [14] were 0.0006 µM, “Not Active” and above 100 µM, respectively. The Ratio in assay [9] is listed as above 204; in assay [11] it was above 166666; in assay [12] it was above 513; in assay [13], above 3.97; in assay [15], above 25.6.
